The text below walks through data of ChEMBL document CHEMBL1275396 (J Med Chem, 2010).

In general, pKi refers to −log10 of the Ki, conventionally taken in molar units. Low readings indicate a large Ki, high ones a small Ki. A word on the pEC50: it is the EC50 on a negative log10 scale, so that one unit is a factor of ten. For orientation: Emax means the greatest response seen or fitted, relative to the assay's reference.

For experiment [1], the target named is T1, Neuronal acetylcholine receptor; alpha3/beta4 (Rattus norvegicus, UniProt P04757+P12392). Kind of experiment: Displacement of [3H]epibatidine from rat alpha3beta4 nAChR expressed in […] cells after 3 hrs. It is filed as cell-based. A general note: In a radioligand displacement assay an active substance lowers the binding of a labelled ligand.
T1 sequence (P04757 whole entry): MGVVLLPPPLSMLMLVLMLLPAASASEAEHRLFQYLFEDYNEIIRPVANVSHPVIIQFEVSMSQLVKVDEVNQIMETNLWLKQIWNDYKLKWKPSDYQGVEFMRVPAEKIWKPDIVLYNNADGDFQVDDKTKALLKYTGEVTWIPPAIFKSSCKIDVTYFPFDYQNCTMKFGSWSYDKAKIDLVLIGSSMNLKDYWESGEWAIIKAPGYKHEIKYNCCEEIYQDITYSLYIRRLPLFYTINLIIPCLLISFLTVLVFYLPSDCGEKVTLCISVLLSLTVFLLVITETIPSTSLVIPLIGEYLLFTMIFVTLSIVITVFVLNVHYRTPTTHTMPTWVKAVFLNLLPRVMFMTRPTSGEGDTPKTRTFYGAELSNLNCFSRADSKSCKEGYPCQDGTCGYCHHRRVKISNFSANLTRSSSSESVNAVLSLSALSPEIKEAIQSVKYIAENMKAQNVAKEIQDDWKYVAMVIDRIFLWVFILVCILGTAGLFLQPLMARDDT
T1 sequence (P12392 whole entry): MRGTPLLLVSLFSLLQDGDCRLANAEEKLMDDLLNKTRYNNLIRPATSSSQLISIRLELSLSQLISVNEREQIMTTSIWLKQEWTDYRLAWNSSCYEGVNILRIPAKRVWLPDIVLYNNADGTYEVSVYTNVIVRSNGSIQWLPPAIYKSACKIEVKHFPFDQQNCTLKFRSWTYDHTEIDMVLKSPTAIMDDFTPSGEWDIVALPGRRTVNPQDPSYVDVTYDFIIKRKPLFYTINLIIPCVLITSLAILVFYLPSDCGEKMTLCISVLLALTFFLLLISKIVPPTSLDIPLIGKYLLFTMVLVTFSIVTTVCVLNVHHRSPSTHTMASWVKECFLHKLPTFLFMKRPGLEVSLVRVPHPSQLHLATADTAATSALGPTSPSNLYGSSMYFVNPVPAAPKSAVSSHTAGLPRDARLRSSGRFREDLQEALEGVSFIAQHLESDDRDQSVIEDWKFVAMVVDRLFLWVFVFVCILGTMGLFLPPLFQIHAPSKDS
Experiment [2] has as its target Neuronal acetylcholine receptor; alpha4/beta2 (Rattus norvegicus, UniProt P09483+P12390). The experiment in a line: Displacement of [3H]epibatidine from rat alpha4beta2 nAChR expressed in […] cells after 3 hrs. It is filed as cell-based.
The target in experiment [3] is T1, Neuronal acetylcholine receptor; alpha3/beta4. Kind of experiment: Partial agonist activity at rat alpha3beta4 nAChR expressed in […] cells assessed as increase of calcium influx by FLIPR assay. The class given is functional, cell-based. An outline of the steps: (§1)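 For functional assays, KXα3β4R2 cells (DMEM, 10% FBS, geneticin, 37°C, 7.5% CO2) were seeded into collagen-coated 96-well plates at about 50,000 cells/well. They grew to a confluent monolayer in 24 to 30 h before testing.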

Experiment [4] concerns the target Neuronal acetylcholine receptor; alpha3/beta4 (Rattus norvegicus) (UniProt P04757+P12392). Kind of experiment: Partial agonist activity at rat alpha3beta4 nAChR expressed in […] cells assessed as increase of calcium influx by FLIPR assay relative to control. The class given is functional, cell-based. The method, boiled down:
as §1

The species named for experiment [5] is Rattus norvegicus. The experiment in a line: Selectivity ratio of Ki for rat alpha3beta4 nAChR to Ki for alpha7 nAChR in rat brain membranes. The class given is cell membranes.
The species named for experiment [6] is Rattus norvegicus. The experiment in a line: Selectivity ratio of Ki for rat alpha3beta4 nAChR to Ki for rat alpha4beta2 nAChR. An outline of the steps: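 KXα3β4R2 or KXα4β2R2 cells grown in DMEM with 10% FBS and 0.4 mg/mL geneticin at 37°C under 7.5% CO2. Cells were scraped, homogenised in Tris buffer and spun at 20,000 x g to give membranes. […] Ki was obtained from IC50 by Cheng-Prusoff.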

pEC50, pKi: −log10 of the molar value.

Sequence of Neuronal acetylcholine receptor; alpha4/beta2 (P09483 whole entry): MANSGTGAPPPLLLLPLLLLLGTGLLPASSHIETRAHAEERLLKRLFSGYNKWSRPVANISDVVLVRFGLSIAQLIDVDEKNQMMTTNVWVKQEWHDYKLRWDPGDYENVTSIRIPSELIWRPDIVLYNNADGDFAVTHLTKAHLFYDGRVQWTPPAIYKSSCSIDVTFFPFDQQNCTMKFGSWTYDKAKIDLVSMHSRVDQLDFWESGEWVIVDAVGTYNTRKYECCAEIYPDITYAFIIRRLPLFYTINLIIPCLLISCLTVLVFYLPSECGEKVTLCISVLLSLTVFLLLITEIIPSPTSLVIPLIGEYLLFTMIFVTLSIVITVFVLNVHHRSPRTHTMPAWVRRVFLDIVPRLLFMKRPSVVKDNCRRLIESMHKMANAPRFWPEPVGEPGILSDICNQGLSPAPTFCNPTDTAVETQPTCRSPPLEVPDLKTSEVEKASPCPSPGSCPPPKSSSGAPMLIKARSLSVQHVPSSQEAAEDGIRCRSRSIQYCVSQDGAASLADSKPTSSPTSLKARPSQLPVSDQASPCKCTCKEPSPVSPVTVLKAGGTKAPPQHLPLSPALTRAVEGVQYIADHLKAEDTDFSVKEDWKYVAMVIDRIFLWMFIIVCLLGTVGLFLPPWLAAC
Sequence of Neuronal acetylcholine receptor; alpha4/beta2 (P12390 whole entry): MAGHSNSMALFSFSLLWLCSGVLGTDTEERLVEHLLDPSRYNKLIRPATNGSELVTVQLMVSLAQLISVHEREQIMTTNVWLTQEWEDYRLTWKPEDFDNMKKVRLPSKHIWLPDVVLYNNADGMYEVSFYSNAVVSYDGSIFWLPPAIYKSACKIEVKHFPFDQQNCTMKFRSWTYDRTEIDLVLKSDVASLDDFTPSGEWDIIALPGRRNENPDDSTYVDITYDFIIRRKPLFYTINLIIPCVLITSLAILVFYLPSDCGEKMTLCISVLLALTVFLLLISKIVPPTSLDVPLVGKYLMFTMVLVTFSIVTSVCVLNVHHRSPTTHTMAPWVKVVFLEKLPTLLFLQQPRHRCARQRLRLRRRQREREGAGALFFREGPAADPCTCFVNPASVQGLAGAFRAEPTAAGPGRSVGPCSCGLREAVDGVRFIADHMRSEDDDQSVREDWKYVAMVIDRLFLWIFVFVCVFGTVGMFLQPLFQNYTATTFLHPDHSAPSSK

`CC1CN(Cc2ccccc2)CCC1N1C(=O)Cc2ccccc21` (stereo not given): the negative logarithm of the Ki (pKi) in experiment [1] and in experiment [2] was less than 5.00 throughout.
As for `CN1C2C=C(c3cccnc3)CC1CCC2` (stereo not given), in experiment [3], the pEC50 was 5.32. For the same compound, in experiment [4], the maximal response (Emax) came out at 44%. In addition, the negative logarithm of the Ki (pKi) in experiment [2] is 7.98.
`CN1C2CCCC1CC(N1C(=O)Cc3ccccc31)C2` (stereo not given) had a negative-log Ki (pKi) in experiment [2] of less than 4.00.
Take `C1=C(c2cccnc2)CC2CCC1CN2Cc1ccccc1` (stereo not given): the Ratio Ki in the experiment listed under Rattus norvegicus [5] worked out at 200; in the experiment filed under Rattus norvegicus [6], 100. In addition, in experiment [3], the pEC50 is 5.70. The Emax in experiment [4] is 72%.
In the case of `CC(c1ccc(C2CCCCC2)cc1)N1CCC(N2C(=O)Cc3ccccc32)CC1` (stereo not given), the pKi in experiment [1] and in experiment [2] was less than 5.00 throughout.
The compound `O=C1Cc2ccccc2N1C1CC2CCCC(C1)N2` (stereo not given) had a negative-log Ki (pKi) in experiment [2] of less than 4.00.
With `CN1CC2CC1CC(N1C(=O)Cc3ccccc31)C2` (stereo not given), the pKi in experiment [1] and in experiment [2] was less than 5.00 each time.
Consider `O=C1Cc2ccccc2N1C1CC2CC(C1)N(Cc1ccccc1)C2` (stereo not given), for which the pKi in experiment [1] was 5.74; in experiment [2], less than 5.00.
Taken in the same sequence, the figures for `CCC(C)(C)C1CCC(N2CCC(C3C(=O)Nc4ccccc43)CC2)CC1` (stereo not given) were less than 5.00 and less than 5.00.
`CN1C2CCC1CC(N1C(=O)Cc3ccccc31)C2` (stereo not given): the pKi in experiment [2] was less than 4.00.
